Data published in ChEMBL document CHEMBL1122698, “Selective delivery of cytotoxic compounds to cells by the LDL pathway” (1984).

How the values were obtained:
Type in all cases: functional
[1] = species: Homo sapiens; test: The compound was tested for the toxicity of +Me-r-LDL,measured by its ability to inhibit the growth of normal human fibroblasts or chinese hamster ovary (CHO) cells, at concentration 80 ug/mL
Procedure, shortened: (§1)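 SV-40-transformed human fibroblasts (SV-589) were seeded at 20 000/well and left 4 h. They were then exposed to compound-reconstituted LDL or reconstituted methylated LDL (Me-r-LDL, not recognised by LDL receptors). Doses are given as LDL protein concentration. On day 3 the wells were PBS-washed to remove dead cells, and adherent cells were fixed with 15% formalin for 15 min and stained with crystal violet. Growth was scored visually, with untreated controls scored 4.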

[2] = species: Homo sapiens; test: The compound was tested for the toxicity of +r-LDL,measured by its ability to inhibit the growth of normal human fibroblasts or chinese hamster ovary (CHO) cells, at concentration 80 ug/mL; procedure, shortened: as §1
[3] = species: Homo sapiens; test: The compound was tested for the toxicity of normal +r-LDL, measured by its ability to inhibit the growth of normal human fibroblasts or chinese hamster ovary (CHO) cells, at concentration 0.5 ug/mL
Procedure, shortened: (§2)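 Compound reconstituted into LDL (r-LDL) and added to cells; concentration given as LDL protein, roughly equal to compound concentration. Cells plated 20 000/well, left 4 h, then r-LDL added. On day 3, wells washed with PBS to remove dead cells; adherent cells fixed in 15% formalin 15 min, crystal violet stained, scored visually on a 0–6 growth scale (untreated control = 6).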

[4] = The compound was tested for the toxicity of mutant+r-LDL, measured by its ability to inhibit the growth of normal human fibroblasts or chinese hamster ovary (CHO) cells, at concentration 0.5 ug/mL; procedure, shortened: as §2
[5] = species: Homo sapiens; test: (§3) The compound was tested for the toxicity of normal +r-LDL, measured by its ability to inhibit the growth of normal human fibroblasts or chinese hamster ovary (CHO) cells, at concentration 10 ug/mL; procedure, shortened: as §2
[6] = The compound was tested for the toxicity of mutant+r-LDL, measured by its ability to inhibit the growth of normal human fibroblasts or chinese hamster ovary (CHO) cells, at concentration 10 ug/mL; procedure, shortened: as §2
[7] = species: Homo sapiens; test: The compound was tested for the toxicity of normal +r-LDL, measured by its ability to inhibit the growth of normal human fibroblasts or chinese hamster ovary (CHO) cells, at concentration 80 ug/mL
Procedure, shortened: (§4)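 Normal human fibroblasts were seeded at 20 000/well and held 4 h before addition of compound-reconstituted LDL (r-LDL) or methylated r-LDL. Comparison cells with few LDL receptors were receptor-negative homozygous FH fibroblasts or V-79 CHO cells. Doses are given as LDL protein concentration. On day 3 the cells were PBS-washed, fixed with 15% formalin for 15 min and stained with crystal violet. Growth was scored visually from 0 to 6, with untreated controls at 6.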

[8] = species: Homo sapiens; test: as §3; procedure, shortened: as §4; remark: listed apart in the source
[9] = species: Homo sapiens; test: The compound was tested for the toxicity of normal +r-LDL, measured by its ability to inhibit the growth of normal human fibroblasts or chinese hamster ovary (CHO) cells, at concentration 20 ug/mL; procedure, shortened: as §4
[10] = The compound was tested for the toxicity of mutant+r-LDL, measured by its ability to inhibit the growth of normal human fibroblasts or chinese hamster ovary (CHO) cells, at concentration 20 ug/mL; procedure, shortened: as §4
[11] = species: Homo sapiens; test: The compound was tested for the toxicity of normal+r-LDL, measured by its ability to inhibit the growth of normal human fibroblasts or chinese hamster ovary (CHO) cells, at concentration 10 ug/mL; procedure, shortened: as §4
[12] = species: Homo sapiens; test: The compound was tested for the toxicity of normal+r-LDL, measured by its ability to inhibit the growth of normal human fibroblasts or chinese hamster ovary (CHO) cells, at concentration 2 ug/mL; procedure, shortened: as §4
[13] = The compound was tested for the toxicity of mutant+r-LDL, measured by its ability to inhibit the growth of normal human fibroblasts or chinese hamster ovary (CHO) cells, at concentration 2 ug/mL; procedure, shortened: as §4

## CCCCCCCC/C=C\CCCCCCCCC(=O)O[C@H]1CC[C@@]2(C)C(=CC[C@H]3[C@@H]4CC[C@H](C(C)CCCOC(=O)CCCc5ccc(N(CCCl)CCCl)cc5)C4CC[C@@H]32)C1 (stereo partly drawn)
[1]
  Growth of cells: 4
[2]
  Growth of cells: 4

## CCCCCCCC/C=C\CCCCCCCCC(=O)O[C@H]1CC[C@@]2(C)C(=CC[C@H]3[C@@H]4CC[C@H](C(C)C(=O)N5CCOC(CCCCCCCCCCCC)C5)C4CC[C@@H]32)C1 (stereo partly drawn)
[3]
  Growth of cells: 6
[4]
  Growth of cells: 6

## CCCCCCCC/C=C\CCCCCCCCC(=O)O[C@H]1CC[C@@]2(C)C(=CC[C@H]3[C@@H]4CC[C@H](C(C)COC(=O)N5CCOC(CCCCCCCCCCCC)C5)C4CC[C@@H]32)C1 (stereo partly drawn)
[5]
  Growth of cells: 6
[6]
  Growth of cells: 6

## CCCCCCCC/C=C\CCCCCCCCC(=O)O[C@H]1CC[C@@]2(C)C(=CC[C@H]3[C@@H]4CC[C@H](C(C)COC(=O)CCCc5ccc(N(CCCl)CCCl)cc5)C4CC[C@@H]32)C1 (stereo partly drawn)
[1]
  Growth of cells: 4
[2]
  Growth of cells: 4
[7]
  Growth of cells: 6

## CCCCCCCC/C=C\CCCCCCCCC(=O)O[C@H]1CC[C@@]2(C)C(=CC[C@H]3[C@@H]4CC[C@H](C(C)COC(=O)N(CCCl)CCCl)C4CC[C@@H]32)C1 (stereo partly drawn)
[8]
  Growth of cells: 0
[6]
  Growth of cells: 6

## CCCCCCCC/C=C\CCCCCCCCNC(=O)C(C)[C@H]1CC[C@@H]2C1CC[C@H]1[C@H]2CC=C2C[C@@H](OC(=O)CCCCCCCC/C=C\CCCCCCCC)CC[C@@]21C (stereo partly drawn)
[9]
  Growth of cells: 6
[10]
  Growth of cells: 6

## CCCCCCCC/C=C\CCCCCCCCC(=O)O[C@H]1CC[C@@]2(C)C(=CC[C@H]3[C@@H]4CC[C@H](C(C)COC(=O)NCCCCCCCCCCCC)C4CC[C@@H]32)C1 (stereo partly drawn)
[5]
  Growth of cells: 6
[6]
  Growth of cells: 6

## CCCCCCCC/C=C\CCCCCCCCN1CC(C)OC(C)C1 (stereo not drawn)
[3]
  Growth of cells: 0
[4]
  Growth of cells: 0

## CC(C)CCCC(C)C1CCC2C3CC=C4CC(OC(=O)Cc5ccc(N(CCCl)CCCl)cc5)CCC4(C)C3CCC12C (stereo not drawn)
[9]
  Growth of cells: 6
[10]
  Growth of cells: 6

## CC1=C(/C=C/C(C)=C/C=C/C(C)=C\CN2CCOCC2)C(C)(C)CCC1
[3]
  Growth of cells: 0
[4]
  Growth of cells: 0

## CCCCCCCC/C=C\CCCCCCCCOC(=O)N(CCCCCCCCCCCC)CC(F)(F)F
[8]
  Growth of cells: 6
[6]
  Growth of cells: 6

## CCCCCCCC/C=C\CCCCCCCCN1CCOCC1
[3]
  Growth of cells: 0
[4]
  Growth of cells: 1

## CCCCCCCC/C=C\CCCCCCCCOC(=O)N(CCCCCCCCCCCC)CC(F)F
[5]
  Growth of cells: 6
[6]
  Growth of cells: 6

## CCCCCCCC/C=C\CCCCCCCCOC(=O)N1CCOC(CCCCCCCCCCCC)C1 (stereo not drawn)
[5]
  Growth of cells: 6
[6]
  Growth of cells: 6

## CCCCCCCC/C=C\CCCCCCCCOC(=O)N(CCCl)CCCl
[11]
  Growth of cells: 0
[12]
  Growth of cells: 2
[6]
  Growth of cells: 0
[13]
  Growth of cells: 5
